Screening data: PubChem, NMMLSC
ABCG2 inh: ABCG2 efflux pump inhibitors, primary screen, multiplex with ABCB1, IgMXP3 cells, flow cytometry. JC-1 efflux. Broad substrate specificity ATP-binding cassette transporter ABCG2 (Homo sapiens), Q9UNQ0. hit rate 0.1% among 190,000. inhibition, % at 6.6 µM;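 active = inhibition above 80%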;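 also: 0% = DMSO and 100% = nicardipine control wells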
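Test system: IgMXP3 (ABCG2) plus far-red-tagged CCRF-Adr (ABCB1) cells / Amount: 3 million cells/mL in well / Reagent: JC-1 transporter substrate / Timing: 10 min compound exposure, 25 °C / Signal: flow cytometry, 530 nm JC-1 signal / Read-out: percent efflux inhibition, scaled nicardipine 100% to DMSO 0% / Benchmarks: nicardipine as high control, DMSO as low control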
MEKK2 mut-MEK5: MEK5 binding signal on mutant MEKK2 PB1, primary screen, biochemical, multiplex bead flow cytometry, Alexa488-MEK5. Alexa488-MEK5 binding to MEKK2 mutant. percent response, % at 10 µM. hit rate 0.35% among 290,000; in the data active = percent response above about 24%, passing the limit was not always enough
MEKK2wt PB1 HTS: modulators of MEK5 binding to wildtype MEKK2, primary screen, biochemical, multiplex bead flow cytometry, Alexa488-MEK5; Mitogen-activated protein kinase kinase kinase 2 (Homo sapiens), Q9Y2U5; Alexa488-MEK5 binding to MEKK2 WT; actives lie on both sides; binding response (% of control), % at 10 µM; hit rate 1.1% among 290,000; in the data active = binding response below about 67% or above about 130%
MEKK3 PB1 HTS: modulators of MEKK3-MEK5 PB1 binding, primary screen, biochemical, wildtype MEKK3, multiplex bead flow cytometry, Alexa488-MEK5. AID 1529, 2009. Mitogen-activated protein kinase kinase kinase 3 (Homo sapiens), Q99759. binding response (% of control), % at 10 µM. bead-based flow cytometry, Alexa488-MEK5 binding to MEKK3; actives lie on both sides; 0 = blocked by unlabeled MEK5, 100 = vehicle. hit rate 1.4% among 290,000;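 active = binding response more than 3 SD above or below the average of its plate-row segment, actives on both sides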;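 also: Alexa488 bead fluorescence after subtracting the streptavidin-only scavenger bead signal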
Target sequence (Q99759 whole entry, looked up): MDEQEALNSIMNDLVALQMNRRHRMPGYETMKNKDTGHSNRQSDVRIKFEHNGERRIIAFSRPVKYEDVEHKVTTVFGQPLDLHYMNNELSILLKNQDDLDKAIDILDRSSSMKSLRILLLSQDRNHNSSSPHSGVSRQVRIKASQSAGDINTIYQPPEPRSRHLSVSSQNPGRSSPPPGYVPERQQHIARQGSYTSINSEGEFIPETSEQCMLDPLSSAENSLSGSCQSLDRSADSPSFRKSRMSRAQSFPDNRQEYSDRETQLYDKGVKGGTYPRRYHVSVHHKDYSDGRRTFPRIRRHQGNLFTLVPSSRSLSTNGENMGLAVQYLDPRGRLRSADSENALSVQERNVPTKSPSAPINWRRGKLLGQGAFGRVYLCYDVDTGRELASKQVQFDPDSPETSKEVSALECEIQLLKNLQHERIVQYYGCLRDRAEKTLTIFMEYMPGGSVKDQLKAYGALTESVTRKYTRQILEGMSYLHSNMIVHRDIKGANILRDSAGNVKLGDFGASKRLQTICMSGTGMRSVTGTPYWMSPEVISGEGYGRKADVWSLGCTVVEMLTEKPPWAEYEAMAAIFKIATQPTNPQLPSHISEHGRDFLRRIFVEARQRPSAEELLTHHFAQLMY
ABCB1 block: ABCB1 efflux pump inhibitors, primary screen, cell-based, multiplex, flow cytometry, ABCG2 counter-screen; ATP-dependent translocase ABCB1 (Homo sapiens), P08183; CCRF-Adr cells, JC-1 efflux; inhibition, % at 6.6 µM; hit rate 0.067% among 190,000; AID 1326, 2008; in the data active = inhibition above about 40%;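 also: 0% = vehicle and 100% = reference inhibitor; higher value means more JC-1 retained so stronger ABCB1 efflux block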
Numbers without * were called inactive; / = no result given; + = active, no number; [ ] = remark or other dose. Hits are enriched below; roughly 2.3% of the tested compounds scored in any of these assays.

SMILES | ABCG2 inh | MEKK2 mut-MEK5 | MEKK2wt PB1 HTS | MEKK3 PB1 HTS | ABCB1 block
N#CC(C#N)=C(Nc1ccc(F)cc1)SCc1cccc(F)c1 | 11.4 | -16.0 | 4.0*[inhibitor] | 3.0*[inhibitor] | -0.2
O=C(CSc1nnc(Cc2cc(=O)[nH]c(=O)[nH]2)n1-c1ccc(Cl)cc1)NCC1CCCO1 (configuration not stated) | 9.7 | 17.0 | 8.0* | 101.0 | -0.1
CCOC(=O)c1cccc(NC(=O)c2cccnc2)c1 | 1.9 | 6.0 | 105.0 | 102.0 | 0.3
CCN1CCc2nc(NC(=O)C(c3ccccc3)c3ccccc3)sc2C1 | 0.5 | 6.0 | 104.0 | 97.0 | 0.3
O=C(N/N=C/c1ccc(OC(=O)c2ccc(Br)cc2)cc1)c1ccncc1 | / | -41.0 | 61.0*[inhibitor] | 66.0*[inhibitor] | /
Cc1csc(=O)n1CCC(=O)OCC(=O)N(CC(C)C)c1c(N)n(Cc2ccccc2)c(=O)[nH]c1=O | / | 3.0 | 102.0 | 97.0 | /
CCc1cccc(NS(=O)(=O)c2c(C)nc3scc(C)n3c2=O)c1 | / | -7.0 | 93.0 | 102.0 | /
O=C(CCNC(=O)c1ccccc1)N=Nc1c(O)[nH]c2ccccc12 | 1.6 | 94.0* | 93.0 | 93.0 | 0.2
CCc1nc(NCC(C)C)c(C#N)c2c1COC(C)(C)C2 | 22.3 | 3.0 | 116.0 | 110.0 | 1.2
CCCCc1oc2ccccc2c1C(=O)c1cc(I)c(OCCN(CC)CC)c(I)c1 | / | 51.0* | 163.0* | 119.0 | /
NC(=S)Nc1ccc(S(=O)(=O)c2ccc(NC(N)=S)cc2)cc1 | / | 1.0 | 100.0 | 101.0 | /
Cc1ccc(NC(=O)c2ccc3c(c2)CCN3S(C)(=O)=O)c(C)c1 | / | 2.0 | 102.0 | 105.0 | /
O=c1oc2cc(O)ccc2cc1-c1nc2c(s1)CCc1ccccc1-2 | + | -7.0 | 82.0 | 91.0 | 138.4*
Cc1occc1-c1nnc(SCC(=O)Nc2ccccc2)n1C | 2.0 | 3.0 | -13.0* | 92.0 | 1.0
O=S(=O)(c1ccc(-c2csc(Nc3ccc(Br)cc3)n2)cc1)N1CCCC1 | 1.9 | 7.0 | -4.0* | 106.0 | -2.5
O=C(O)Cc1ccc(NC(=O)c2ccc(NC(=O)C3CC3)cc2)cc1 | / | -5.0 | 95.0 | 99.0 | /
O=C(NCCO)C(=O)Nc1cc2c3c(c1)CCN3C(=O)CC2 | / | -1.0 | 95.0 | 96.0 | /
COCCNc1nc(-c2cc(C)n(CCc3ccc(OC)cc3)c2C)cs1 | 1.6 | 41.0 | -5.0* | 80.0 | 2.0
N/C(=C\C(=O)c1cc(Cl)ccc1O)C(Cl)(Cl)Cl | / | 3.0 | -3.0* | 103.0 | /
c1ccc(C2CC(c3ccccc3)C(c3ccccc3)N2)cc1 (configuration not stated) | / | 2.0 | 110.0 | 107.0 | /
Cc1ccc(S(=O)(=O)Nc2cccc3ncccc23)s1 | 1.1 | -9.0 | -1.0*[inhibitor] | 1.0*[inhibitor] | 0.3
CCOC(=O)C1=C(C)C(c2ccc(OC)cc2OC)NC(=O)N1 (configuration not stated) | 89.7* | 15.0 | 108.0 | 111.0 | 1.2
Cc1cnc(NC(=O)CSc2nnc(N)s2)s1 | 1.1 | 4.0 | -8.0* | 106.0 | 0.8
COc1cc(C(=O)Nc2ccc3c(c2)CCN3C(C)=O)cc(OC)c1OC | 3.9 | 21.0 | 173.0* | 101.0 | 0.7
CCN(CC)c1ccc(C=NCCNS(=O)(=O)c2ccc(C)cc2)cc1 | / | 7.0 | -6.0* | 98.0 | /
SMILES | ABCG2 inh | MEKK2 mut-MEK5 | MEKK2wt PB1 HTS | MEKK3 PB1 HTS | ABCB1 block
CC(=O)N(C1=C(N2CCOCC2)C(=O)c2ccccc2C1=O)c1ccc(C(=O)O)cc1 | / | 2.0 | -1.0* | 99.0 | /
CC(C)C(=O)N1CCN(c2ccccc2NC(=O)c2cccc3ccccc23)CC1 | / | 5.0 | 109.0 | 111.0 | /
CC(C)OC(=O)c1c2c(n3ccccc13)C(=O)c1ccccc1C2=O | 40.9 | -46.0 | 35.0*[inhibitor] | 94.0 | 11.8
CCCCNC(=S)NNC(=O)c1sccc1C | 11.3 | 4.0 | 102.0 | 101.0 | 4.2
Cc1cccc(C(=O)N2CCc3cc(-c4csc(NC(=O)CN5CCCC5)n4)ccc32)c1 | / | 25.0* | 121.0 | 105.0 | /
COc1ccc(C2=NN(C(=O)CSc3ncccn3)C(c3cccc(OC)c3OC)C2)cc1 (configuration not stated) | 7.7 | -27.0 | -7.0* | 87.0 | 2.2
CCn1cc(CN2CCCC(C(=O)Nc3cccc(-c4cc5ccccc5[nH]4)c3)C2)cn1 (configuration not stated) | / | 22.0 | 147.0* | 103.0 | /
COc1cccc(-c2cccc(NC(=O)C3CCN(Cc4cnn(C)c4)CC3)c2)c1 | / | 8.0 | 105.0 | 98.0 | /
COc1ccc(CN2CCC(n3nccc3NC(=O)C3CC3)CC2)cc1O | / | 8.0 | 109.0 | 105.0 | /
CC1(C)Cc2c(sc(NC(=O)c3ccc(C(=O)c4ccccc4)cc3)c2C(N)=O)C(C)(C)N1 | / | 22.0 | 150.0* | 106.0 | /
OCC[C@H]1C[C@@H](O)[C@H](O)[C@@]2(CCCO2)O1 | / | -3.0 | 104.0 | 104.0 | /
CN(Cc1ccc(N(C)C)cc1)C(=O)c1cc2ccccc2o1 | / | -7.0 | 95.0 | 95.0 | /
Cc1cccc(NS(=O)(=O)c2ccc3c(c2)Cc2cc(S(=O)(=O)Nc4cccc(C)c4C)ccc2-3)c1C | -1.7 | 0.0 | -3.0* | 88.0 | -0.1
Cc1ccc(CNC(=O)C2CCN(S(=O)(=O)c3ccc(Br)s3)CC2)cc1 | / | -3.0 | 92.0 | 98.0 | /
Fc1ccc(-c2nnc3ccc(N4CCCC4)nn23)cc1 | -0.4 | 11.0 | 111.0 | 111.0 | -0.1
CCOC(=O)c1c(CC(C)C)csc1/N=C/C1C(=O)CCCC1=O | 8.7 | -3.0 | 95.0 | 97.0 | 3.0
CCOC(=O)c1c(-c2ccccc2)csc1/N=C/C1C(=O)CCCC1=O | -3.0 | 70.0* | 149.0 | 99.0 | -0.5
N#C/C(=C/c1ccc(-c2ccccc2)o1)c1nc(-c2cccs2)cs1 | 6.3 | 117.0* | / | 98.0 | 6.4
COC(C/C=C\[C@H](O)[C@@H](C)OCc1ccccc1)OC | / | -4.0 | 96.0 | 102.0 | /
O=C(c1c[nH]c2ccccc12)C(Cl)c1ccccc1 (configuration not stated) | / | 2.0 | 106.0 | 105.0 | /
O=C(Cn1ncc2c([nH]c3ccccc32)c1=O)Nc1ccc(CN2CCCCC2)cc1 | / | 25.0* | 147.0* | 107.0 | /
Cc1c(O)ccc(/C(Cc2ccc3ccccc3n2)=N\O)c1O | -1.3 | 0.0 | 92.0 | 101.0 | -0.4
CCOC(=O)c1sc(NC(=O)c2cc3n(n2)C(C(F)(F)F)CC(c2cccs2)N3)c(C(=O)OCC)c1C (configuration not stated) | 0.0 | 0.0 | 95.0 | 98.0 | -0.5
